Bioassay records as filed in PubChem.
Most compounds without a hit are left out; they make up all but 2.9% or so of the library.
PolyA inh: yeast polyadenylation inhibition | S. cerevisiae SKY197-pL101 polyadenylation reporter, beta-gal luminescence; efflux-impaired pdr1/pdr3 knockout yeast; score 100 = 6 SD above DMSO | activity score, % at 12 µM | 300,000 compounds, 0.02% hits;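 active = lowest replicate activity score at least 50, where 100 means six control SD above control mean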;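 note: yeast exposed to compound for 9 h at 30 °C; higher score means more reporter readthrough which indicates perturbed polyadenylation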
VIM-2 inh: inhibitors of Pseudomonas aeruginosa VIM-2 metallo-beta-lactamase. purified VIM-2, nitrocefin hydrolysis, epi-absorbance fluorescence. inhibition, % at 5.6 µM. 290,000 compounds, 0.89% hits;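 active = inhibition above the mean of all tested compounds plus 3 SD, cutoff set per screening run, cut at about 7.5% in these data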;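 note: red hydrolysis product quenches plate fluorescence so inhibitors raise well fluorescence; 0% = enzyme with DMSO and 100% = DMSO without enzyme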
SUMO Mot1 rescue: SUMOylation pathway inhibition by Mot1-301 growth rescue; S. cerevisiae Mot1-301 growth rescue, ATP luminescence, 38.5C; percent above DMSO median, 100 means doubled; growth rescue, % at 18.8 µM; 320,000 compounds, 1% hits; AID 2716;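 active = every valid replicate shows activation above 250% relative to neutral control wells; inactive = the rest, any valid replicate at or below 250%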;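 note: OY570 slx delta 5 strain wells were the positive control but not used for scaling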
NALP1 inh: NALP1 inhibition; 280,000 compounds, 0.61% hits; S. cerevisiae NALP1/ASC/caspase-1 growth, X-gal OD620, 72 h; inhibition, % at 10 µM; AID 2071; in the data active = inhibition mostly above about 24%, no sharp cut-off; inactive = mostly below about 32%
IMP-1 inh: blocks Pseudomonas aeruginosa IMP-1 metallo-beta-lactamase. purified IMP-1, nitrocefin hydrolysis, epi-absorbance fluorescence. inhibition, % at 5.6 µM. 290,000 compounds, 0.45% hits;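 active = inhibition above the mean plus 3 SD of all compounds in the same screening run, cut at about 4.5% in these data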;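 note: 0% = IMP-1 with DMSO and 100% = DMSO wells lacking enzyme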
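assay system = purified recombinant IMP-1 metallo-beta-lactamase enzyme | schedule = 15 min preincubation plus 25 min reaction at 25 °C | signal = Epi-absorbance fluorescence, 480 nm excitation, 530 nm emission | read-out basis = percent inhibition from optical density relative to buffer-blank wells | controls = IMP-1 with DMSO as 0%, enzyme-free DMSO as 100%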
NLRP3 yeast inh: inhibitors of NALP3 inflammasome in yeast; Yeast reconstituted NLRP3/ASC/caspase-1, beta-gal luminescence, 24 h; inhibition, % at 10 µM; 330,000 compounds, 0.39% hits;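 active = inhibition of 50% or more; inactive = inhibition below 50%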;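 note: plate controls were induced DMSO wells for no effect and uninduced yeast grown without galactose for full effect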
* hit, by the source's call.

`c1ccc2c(c1)ncn2Cc1nnc2sc(-c3ccc4c(c3)OCO4)nn12` gave PolyA inh -38, VIM-2 inh 9.6*, NALP1 inh 7, IMP-1 inh -2 and NLRP3 yeast inh -5.
`CCOC(=O)C(=Cc1cc(=O)c(OC)co1)C(=O)OCC` gave PolyA inh -20, VIM-2 inh -4, NALP1 inh 85* and IMP-1 inh -3.
CCN1C(=O)/C(=C\c2cccc(OC(=O)c3ccco3)c2)SC1=S was read as PolyA inh 12, VIM-2 inh -3, SUMO Mot1 rescue 321*, NALP1 inh -2, IMP-1 inh 0 and NLRP3 yeast inh 15.
Screening C(=C\c1nc(N2CCCC2)c2ccccc2n1)/c1ccccc1 returned PolyA inh -16, VIM-2 inh 2, SUMO Mot1 rescue 10, NALP1 inh 64*, IMP-1 inh -2 and NLRP3 yeast inh 48.
CCOC(=O)N1CCN(C2=C(NS(=O)(=O)c3ccccc3)C(=O)c3ccccc3C2=O)CC1 was read as PolyA inh -12, VIM-2 inh 9.4*, SUMO Mot1 rescue 28, NALP1 inh -1, IMP-1 inh -2 and NLRP3 yeast inh 15.
Screening CCCCC(=O)N(Cc1nc2sc(C)c(C)c2c(=O)[nH]1)C1CCCC1 returned PolyA inh 24, VIM-2 inh -5, SUMO Mot1 rescue active, NALP1 inh 1, IMP-1 inh -2 and NLRP3 yeast inh 1.
Screening Cc1ccc(NC(=O)CCn2c(=O)c3cccn3c3ccccc32)cc1C returned PolyA inh 4, VIM-2 inh -7, SUMO Mot1 rescue 15, NALP1 inh 16, IMP-1 inh -4 and NLRP3 yeast inh 18.
Screening Cn1c(C(=O)NCCN2CCOCC2)cc2c(=O)n3ccccc3nc21 returned PolyA inh -2, VIM-2 inh 8.3*, SUMO Mot1 rescue 0, NALP1 inh 17, IMP-1 inh -1 and NLRP3 yeast inh -5.
`CN(C)/C=C/C(=O)c1cc(N2CCOCC2)ccc1[N+](=O)[O-]` gave PolyA inh -23, VIM-2 inh -2, SUMO Mot1 rescue 9, NALP1 inh 7, IMP-1 inh 7.4* and NLRP3 yeast inh 15.
Screening COc1ncnc2c1sc1nc(-c3ccccc3)c3c(c12)CCCC3 returned PolyA inh -15, VIM-2 inh -2, SUMO Mot1 rescue -12, NALP1 inh 16, IMP-1 inh -1 and NLRP3 yeast inh 10.
`COc1ccc2[nH]c(C(=O)Nc3ccc(C)c(F)c3)cc2c1` gave PolyA inh 12, VIM-2 inh 2, SUMO Mot1 rescue -6, NALP1 inh 14, IMP-1 inh 0 and NLRP3 yeast inh 8.
For CCOC(=O)/C(=N\Nc1ccc(Br)cc1)N1CC(C)OC(C)C1 (stereo not drawn) the results were PolyA inh -9, VIM-2 inh 0, SUMO Mot1 rescue 428*, IMP-1 inh -1 and NLRP3 yeast inh 27.
Screening CCCCn1c2c(c(=N)c3c1CCC3)CCC2 returned VIM-2 inh -8, SUMO Mot1 rescue -9, NALP1 inh 2, IMP-1 inh 4.8* and NLRP3 yeast inh -2.
CCOCCN1CCN(C2c3ccccc3CSc3ccccc32)CC1 (stereo not drawn) was read as PolyA inh 10, SUMO Mot1 rescue -12 and NLRP3 yeast inh 7.
`O=C(O)CN1C(=O)/C(=C/c2ccc(SCc3ccccc3)o2)SC1=S` gave VIM-2 inh 4, NALP1 inh 1 and IMP-1 inh 4.7*.
For NC(CCCCCP(=O)(c1ccccc1)c1ccccc1)C(=O)O (stereo not drawn) the results were PolyA inh -3, VIM-2 inh 4, SUMO Mot1 rescue -20, NALP1 inh 12, IMP-1 inh 28* and NLRP3 yeast inh 6.
For Cc1ccccc1C(=O)NCC(=O)NCC1(N2CCOCC2)CCCCC1 the results were PolyA inh 3, SUMO Mot1 rescue -2 and NLRP3 yeast inh -13.
